Test results published in ChEMBL document CHEMBL1687750, “Nonclinical pharmacokinetics of oseltamivir and oseltamivir carboxylate in the central nervous system” (Antimicrob Agents Chemother, 2009).

Test system: CCOC(=O)C1=C[C@@H](OC(CC)CC)[C@H](NC(C)=O)[C@@H](N)C1
Assay: Activity of human MDR1-mediated drug permeability expressed in pig LLC-PK1 cells
Format: cell-based
Method in brief: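 P-gp-transfected LLC-PK1 monolayers; 14C-labelled substrate (0.1 to 10 mM) plus Lucifer yellow added to the apical or basolateral donor side, ± elacridar 1 μM; 37°C, 5% CO2; acceptor sampled at 30 min and 1, 2, 3 h and counted by scintillation; Pe from the 3 h point, not corrected for marker flux; B-to-A/A-to-B ratio; three inserts per condition, mean.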

**Q.** What does the source list for “ATP-dependent translocase ABCB1 (Homo sapiens)”?
**A.** Km: 4.2 mM; Vmax: 0.000534 µmol/min
